Only some compounds are listed: those with a hit (about 3.6% of all), similar ones and a draw of the others.
Yeast lifespan up: yeast lifespan extension; 0.68% of 130,000 active; S. cerevisiae growth with nicotinamide, OD615; deaD strain in restrictive glucose medium; AID 775; inhibition of the nicotinamide effect, % at 10 µM;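 active means inhibition above a set limit, placed 3 SD over the median of all compounds, cut at about 26% in these data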;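 further: 0% = nicotinamide-treated wells and 100% = cells grown without nicotinamide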
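Test system: DeaD-strain S. cerevisiae / Buffer or medium: restrictive glucose medium / Also added: nicotinamide 1.5 mM / Doses: one concentration, 10 µM, DMSO 0.25% / Schedule: 48 h at 30 °C / Signal: OD615 measurement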
Measles CPE: protection of cells from measles virus; Measles virus-infected cells, CPE protection, absorbance; protection (pct of control), % at 4 µM; 1.5% of 140,000 active; AID 841; in the data active means protection mostly above about 24%, no sharp cut-off; inactive means mostly below about 26%
BB579 growth dn: reduces growth of yeast BB579 in restrictive medium. AID 804. inhibition, % at 10 µM. S. cerevisiae BB579 growth, OD615, 48 h. 0.51% of 140,000 active;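 active means inhibition above a set limit, 3 SD over the mean compound inhibition, cut at about 44% in these data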
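test system = yeast BB579 (DeaD) | buffer or medium = restrictive CSMM-D medium | doses = single compound dose of 10 µM, 0.25% DMSO final | times = 4 h preincubation and 48 h exposure at 30 °C | technique = culture absorbance at 615 nm | benchmarks = amphotericin B 10 µg/mL, positive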
RAM inhibit: blocks the yeast RAM network. S. cerevisiae dse1pr::URA3 reporter, 5-FOA growth OD615, 2 d; analog-sensitive cbk1-as2 kinase mutant strain. inhibition, % at 50 µM. 1.8% of 190,000 active. AID 868;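 active means inhibition above a set limit, 3 SD over mean compound inhibition, cut at about 8.4% in these data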;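 further: 0% = DMSO-only wells with no growth and 100% = 10 µM 1-NA-PP1 full growth; inhibition rescues growth on 5-FOA so higher OD means more RAM inhibition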
RAM 5-FOA: RAM network inhibitors in efflux-deficient yeast; max inhibition, %; 1,200 tested, under 10 active; S. cerevisiae efflux-deficient reporter strain, 5-FOA growth OD615, 2 days; shares compounds with RAM inhibit; call rule not given here;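 further: plate controls were vehicle for no effect and reference inhibitor for full effect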
* marks the source's active call; other numbers are inactive results; . = no result shown.

SMILES	Yeast lifespan up	Measles CPE	BB579 growth dn	RAM inhibit	RAM 5-FOA
Cc1cc[n+](-c2ccccc2)c2ccccc12	.	.	.	1	.
O=C(NCCCN1CCOCC1)C(=O)N/N=C/c1c2ccccc2cc2ccccc12	-2	2	-19	0	.
CC(=O)Nc1ccc(-c2cc(-c3ccc(NC(C)=O)cc3)nc(-c3ccc(NC(C)=O)cc3)n2)cc1	8	18	-63	12*	5
CCc1c(C(=O)NCc2ccccc2Cl)[nH]c(C)c1C(C)=O	-6	34*	-15	3	.
O=C(COC(=O)CNS(=O)(=O)c1cccc(Br)c1)Nc1ccccc1Sc1ccccc1	11	6	-48	15*	2
Cc1ccc(S(=O)(=O)NCC(=O)OCc2csc(-c3ccccc3)n2)cc1	1	19	-20	3	.
Cc1cc(C)nc(N2CCCC(C(=O)NC(C)C)C2)n1 (configuration not stated)	.	.	.	2	.
CCOc1ccc(N(C)S(=O)(=O)c2ccc3[nH]cc(C(=O)NCCOC)c(=O)c3c2)cc1	.	.	.	14*	11
CCCC(=O)OCCNc1cc(SCc2ccco2)c2nonc2c1[N+](=O)[O-]	2	9	-2	14*	3
O=C(OC(c1ccc(NS(=O)(=O)c2ccccc2)cc1)(C(F)(F)F)C(F)(F)F)c1ccccc1	10	4	-15	13*	2
CCC(C)c1ccc(NC(=S)NCc2ccccc2OC)cc1 (configuration not stated)	.	.	.	11*	7
COc1ccccc1NC(=O)Cn1nnc(C(=O)NCCc2ccccc2)c1N	.	.	.	0	.
COc1ccc(-c2nn3c(-c4ccccc4)nnc3s2)cc1	-8	14	-23	6	.
CC(C)[C@H](NS(=O)(=O)c1ccccc1)C(=O)OCC(=O)Nc1ccccc1Sc1ccccc1	11	14	-24	15*	6
CCCc1nn(C)c(C(=O)Nc2ccc(C)c(C)c2)c1Cl	-4	39	-8	22*	2
CCCn1c(=O)c(C(=O)Nc2ccccc2C(=O)OC)c(O)c2ccccc21	-7	5	-38	14*	2
O=C(CSCc1nc2c(nnn2Cc2ccc(F)cc2)c(=O)[nH]1)Nc1cccc(C(F)(F)F)c1	.	.	.	16*	1
Cc1cccc(Nc2nc(NCc3ccco3)c3ccccc3n2)c1	0	9	-42	16*	1
O=C(N/N=C/c1ccc([N+](=O)[O-])s1)c1cccnc1	-3	41	-17	-2	.
COc1ccc(OCCNC(=O)c2cccc(Oc3ccc(C(F)(F)F)cc3[N+](=O)[O-])c2)cc1	4	5	-12	14*	2
O=C(/C=C/c1ccc(OCc2ccccc2)c(OCc2ccccc2)c1)c1cccnc1	5	12	-20	14*	6
Nc1nc(-c2ccc(Cl)cc2)nn1C(=O)c1cccs1	.	.	.	1	.
Cc1ccc(S(=O)(=O)Oc2ccc(C3C4=C(CCCC4=O)N(CCC(=O)O)C4=C3C(=O)CCC4)cc2Cl)cc1	0	4	-35	8.9*	.
O=C(Nc1ccn(Cc2ccccc2F)n1)c1ccc(COc2ccccc2Cl)cc1	-1	6	-49	0	.
O=C(Nc1ccncc1)C1COc2ccccc2O1 (configuration not stated)	2	16	-4	0	.
SMILES	Yeast lifespan up	Measles CPE	BB579 growth dn	RAM inhibit	RAM 5-FOA
CCC(C)(C)NC(=O)c1ccc(Sc2nncn2C)c([N+](=O)[O-])c1	-2	7	-25	1	.
Cc1ccc(CN2CCN(Cc3cnc(C)[nH]3)CC2CCO)cc1 (configuration not stated)	.	.	.	2	.
O=C(O)CSc1nc(-c2ccc(Cl)cc2)nc2c1oc1ccccc12	-7	4	71*	15*	3
COc1ccc(C(C)(C)C)cc1S(=O)(=O)n1ccnc1C	.	.	.	-1	.
CCn1c2ccccc2c2cc(NC(=O)c3cc(OC)c(OC)c(OC)c3)ccc21	-21	2	-11	12*	4
c1ccc(-c2ccccn2)nc1	6	74	-49	0	.
CN(C)S(=O)(=O)c1cccc(-c2nnc(SCC(=O)NCCCCCC(=O)O)n2-c2ccc(F)cc2)c1	.	.	.	3	.
CCCCC(=O)Nc1cccc(-c2csc(-c3ccccc3)n2)c1	1	18	-50	18*	4
O=C(Nc1nnc(CCS(=O)(=O)c2ccc3ccccc3c2)s1)c1cccs1	-2	6	-25	3	.
O=C(O)C1C2C=CC(C3CC23)C1C(=O)O (configuration not stated)	.	5	-1	2	.
